According to ChEMBL document CHEMBL4028810, “Synthesis and biological evaluation of novel chalcone derivatives as a new class of microtubule destabilizing agents” (Eur J Med Chem, 2017):
Active and inactive are the calls of the source. The rule behind the calls is not given here.

Assays:
[1] = tested on: HepG2; experiment: Cytotoxicity against human HepG2 cells after 48 hrs by MTT assay; format: functional, cell-based; details: HepG2, 48 h
Summary of the method: (§1)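 Log-phase cells were seeded at about 1 × 10⁵ cells/mL in 96-well plates and allowed to settle 12 h at 37 °C in 5% CO₂. Compounds were added at five concentrations for 48 h. Absorbance was read at dual wavelength 570/630 nm. Survival was expressed as a percentage of control, and IC50 was calculated by the Bliss method (n = 5). Each test was run in triplicate.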

[2] = tested on: MGC-803; experiment: Cytotoxicity against human MGC803 cells after 48 hrs by MTT assay; format: functional, cell-based; details: MGC-803, 48 h; summary of the method: as §1
[3] = tested on: SK-OV-3; experiment: Cytotoxicity against human SKOV3 cells after 48 hrs by MTT assay; format: functional, cell-based; details: SK-OV-3, 48 h; summary of the method: as §1
[4] = tested on: L02; experiment: Cytotoxicity against human HL7702 cells after 48 hrs by MTT assay; format: cell-based; details: L02, 48 h; summary of the method: as §1
[5] = tested on: HeLa; experiment: Resistant factor, ratio of IC50 for human HeLa/TR cells to IC50 for human HeLa cells; format: functional
Summary of the method: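 The resistance index is IC50 on the paclitaxel-resistant line divided by IC50 on the parental sensitive line (A549 or HeLa). Both IC50 values come from the 48 h, five-concentration growth assay with 570/630 nm absorbance read-out and Bliss-method calculation.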

[6] = tested on: A549; experiment: Cytotoxicity against human A549 cells after 48 hrs by MTT assay; format: functional, cell-based; details: A549, 48 h; summary of the method: as §1
[7] = tested on: A549/TR; experiment: Cytotoxicity against human A549/TR cells after 48 hrs by MTT assay; format: functional, cell-based; summary of the method: as §1
[8] = tested on: HeLa; experiment: Cytotoxicity against human HeLa cells after 48 hrs by MTT assay; format: functional, cell-based; summary of the method: as §1
[9] = Cytotoxicity against human HeLa/TR cells after 48 hrs by MTT assay; format: functional, cell-based; summary of the method: as §1
[10] = species: Sus scrofa; experiment: Inhibition of porcine brain tubulin polymerization at 15 uM measured at 1 min interval for 40 mins by spectrophotometric method
Summary of the method: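 Purified brain tubulin, final 3.0 mg/mL, was added to start the reaction in 80 mM PIPES pH 6.9, 2.0 mM MgCl₂, 0.5 mM EGTA, 1 mM GTP and 10.2% glycerol, with the other components prewarmed to 37 °C. Compounds were tested at 10 or 15 µM. Polymerization at 37 °C was followed as absorbance at 340 nm over 40 min.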

[11] = tested on: NCI-H460; experiment: Induction of apoptosis in human NCI-H460 cells assessed as live cells at 5 uM after 24 hrs by Annexin V-FITC/propidium iodide staining based flow cytometric method (reference value: 95.8%); format: functional
[12] = tested on: NCI-H460; experiment: Induction of apoptosis in human NCI-H460 cells assessed as live cells at 10 uM after 24 hrs by Annexin V-FITC/propidium iodide staining based flow cytometric method (reference value: 95.8%); format: functional
[13] = tested on: NCI-H460; experiment: Induction of apoptosis in human NCI-H460 cells assessed as early apoptotic cells at 10 uM after 24 hrs by Annexin V-FITC/propidium iodide staining based flow cytometric method (reference value: 1.55%); format: functional
[14] = tested on: NCI-H460; experiment: Induction of apoptosis in human NCI-H460 cells assessed as late apoptotic cells at 10 uM after 24 hrs by Annexin V-FITC/propidium iodide staining based flow cytometric method (reference value: 0.839%); format: functional
[15] = tested on: NCI-H460; experiment: Induction of apoptosis in human NCI-H460 cells assessed as necrotic cells at 10 uM after 24 hrs by Annexin V-FITC/propidium iodide staining based flow cytometric method (reference value: 1.84%); format: functional
[16] = tested on: NCI-H460; experiment: Induction of apoptosis in human NCI-H460 cells assessed as appearance of hyper-condensed nuclei after 24 hrs by Hoechst 33258 staining based fluorescence assay; format: functional, cell-based
Summary of the method: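 NCI-H460 cells were treated 24 h at 5 or 10 µM, with untreated cells as control. Nuclei were stained with Hoechst 33258 and inspected by fluorescence for chromatin condensation.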

[17] = tested on: NCI-H460; experiment: Cell cycle arrest in human NCI-H460 cells assessed as accumulation at G1-phase at 5 uM after 48 hrs by propidium iodide staining based flow cytometric method (reference value: 75.84%); format: functional
[18] = tested on: NCI-H460; experiment: Cell cycle arrest in human NCI-H460 cells assessed as accumulation at G2-phase at 5 uM after 48 hrs by propidium iodide staining based flow cytometric method (reference value: 2.37%); format: functional
[19] = tested on: NCI-H460; experiment: Cell cycle arrest in human NCI-H460 cells assessed as accumulation at S-phase at 5 uM after 48 hrs by propidium iodide staining based flow cytometric method (reference value: 21.79%); format: functional
[20] = tested on: NCI-H460; experiment: Cell cycle arrest in human NCI-H460 cells assessed as increase in accumulation at G2-phase after 48 hrs by propidium iodide staining based flow cytometric method; format: functional
[21] = tested on: NCI-H460; experiment: Induction of apoptosis in human NCI-H460 cells assessed as increase in ROS generation after 24 hrs by DCFH-DA staining based flow cytometric method; format: functional, cell-based
Summary of the method: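 NCI-H460 cells in six-well plates were treated 24 h at 5 or 10 µM, with untreated cells as control. Cells were pelleted at 2000 rpm, washed twice in ice-cold PBS and resuspended in 10 µM DCFH-DA in cell-free medium for 20 min at 37 °C in the dark. After two more PBS washes, fluorescence was read by flow cytometry.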

[22] = tested on: NCI-H460; experiment: Disruption of mitochondrial membrane potential in human NCI-H460 cells assessed as collapse of mitochondrial membrane potential at 5 uM after 24 hrs by JC-1 staining based flow cytometric method (reference value: 1.98%); format: functional
Summary of the method: (§2)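 NCI-H460 cells were treated 24 h at 5 or 10 µM, with untreated cells as control. The medium was replaced, and the JC-1 probe was added 20 min later. Cells were then pelleted at 2000 rpm, washed twice in ice-cold PBS and analysed by flow cytometry with excitation at 488 nm and emission at 530 and 590 nm.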

[23] = tested on: NCI-H460; experiment: Disruption of mitochondrial membrane potential in human NCI-H460 cells assessed as collapse of mitochondrial membrane potential at 10 uM after 24 hrs by JC-1 staining based flow cytometric method (reference value: 1.98%); format: functional; summary of the method: as §2
[24] = tested on: NCI-H460; experiment: Disruption of mitochondrial membrane potential in human NCI-H460 cells assessed as intact mitochondrial membrane potential at 10 uM after 24 hrs by JC-1 staining based flow cytometric method (reference value: 11.9%); format: functional; summary of the method: as §2
[25] = tested on: NCI-H460; experiment: Disruption of mitochondrial membrane potential in human NCI-H460 cells after 24 hrs by JC-1 staining based flow cytometric method; format: functional, cell-based; summary of the method: as §2
[26] = tested on: NCI-H460; experiment: Induction of apoptosis in human NCI-H460 cells assessed as increase in cytochrome c release from mitochondria to cytosol after 48 hrs by Western blot method; format: functional, cell-based
Summary of the method: (§3)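 NCI-H460 cells were treated 48 h at various concentrations. Cells were washed in ice-cold PBS and lysed on ice for 20 min, and lysates were spun at 20000 g and 4 °C for 5 min. Protein was quantified by BCA, and equal amounts were run on 12% SDS-PAGE and transferred to PVDF. Membranes were blocked in 5% milk/TBST, probed overnight at 4 °C with primary antibodies (β-actin as reference), then with peroxidase secondary for 2 h. Bands were detected by chemiluminescence.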

[27] = tested on: NCI-H460; experiment: Induction of apoptosis in human NCI-H460 cells assessed as increase in cleaved caspase-3 expression at 5 to 10 uM after 48 hrs by Western blot method; format: functional, cell-based; summary of the method: as §3
[28] = tested on: NCI-H460; experiment: Induction of apoptosis in human NCI-H460 cells assessed as upregulation of Bax expression after 48 hrs by Western blot method; format: functional, cell-based; summary of the method: as §3

SMILES: COc1ccc(/C=C/C(=O)c2cc(OC)c(OC)c(OC)c2)cc1OCC(=O)Nc1ccccc1Cl
- IC50 [1]: 4.06 µM
- IC50 [2]: 8.42 µM
- IC50 [3]: 6.28 µM
- IC50 [4]: > 50 µM
- Ratio IC50 [5]: 1.31
- IC50 [6]: 5.21 µM
- IC50 [7]: 6.25 µM
- IC50 [8]: 4.53 µM
- IC50 [9]: 5.95 µM
- inhibition [10]: Active
- Activity [11]: 83.6%
- Activity [12]: 22.7%
- Activity [13]: 23.7%
- Activity [14]: 42.7%
- Activity [15]: 10.9%
- Activity [16]: Dose-dependent effect
- Activity [17]: 59.12%
- Activity [18]: 11.88%
- Activity [19]: 29%
- Activity [20]: Dose-dependent effect
- Activity [21]: Dose-dependent effect
- Activity [22]: 3.13%
- Activity [23]: 4.86%
- Activity [24]: 26.2%
- Activity [25]: Dose-dependent effect
- Activity [26]: Dose-dependent effect
- Activity [27]: Active
- Activity [28]: Dose-dependent effect
